In ChEMBL document CHEMBL4665798, “Novel Human Urate Transporter 1 Inhibitors as Hypouricemic Drug Candidates with Favorable Druggability” (J Med Chem, 2020):

What was measured:
[1] = Sub-acute toxicity in male Kunming mouse assessed as increase in body weight at 50 mg/kg, po administered once every second day for 14 days; format: organism-based; conditions: in vivo, 336 h, time 14 day
[2] = Acute toxicity in Kunming mouse assessed as induction of abnormal behaviors by measuring anorexia at 500 mg/kg, ig; format: organism-based; conditions: in vivo, po
[3] = Oral bioavailability in Sprague-Dawley rat at 10 mg/kg by LC-MS analysis; format: ADME, organism-based; conditions: in vivo
Summary of the method: (§1)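 Male Sprague-Dawley rats, two groups, dosed iv or orally; compound in PEG 400/normal saline (70/30, V/V). Oral blood from sinus jugularis at 5 min to 24 h, plasma by centrifugation at 2200 g, stored -20 °C. Plasma with internal standard precipitated by methanol, quantified by LC-MS against spiked blank-plasma standard curves. Mean ± SD, n = 5.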

[4] = Cmax in Sprague-Dawley rat at 10 mg/kg, po by LC-MS analysis; format: ADME, organism-based; set-up: route oral, dose 10 mg/kg; conditions: in vivo; summary of the method: as §1
[5] = Half-life in Sprague-Dawley rat at 10 mg/kg, po by LC-MS analysis; format: ADME, organism-based; conditions: in vivo; summary of the method: as §1
[6] = AUC (0 to infinity) in Sprague-Dawley rat at 10 mg/kg, po by LC-MS analysis; format: ADME, organism-based; set-up: time infinity, route oral, dose 10 mg/kg; conditions: in vivo; summary of the method: as §1
[7] = AUC (0 to t) in Sprague-Dawley rat at 10 mg/kg, po by LC-MS analysis; format: ADME, organism-based; set-up: dose 10 mg/kg; conditions: in vivo; summary of the method: as §1
[8] = Sub-acute toxicity in Kunming mouse assessed as death at 50 mg/kg, po administered once every second day for 14 days; format: organism-based; conditions: in vivo, 336 h, time 14 day
[9] = Sub-acute toxicity in Kunming mouse assessed as anorexia at 50 mg/kg, po administered once every second day for 14 days; format: organism-based; conditions: in vivo, 336 h, time 14 day
[10] = molecular target: Voltage-gated inwardly rectifying potassium channel KCNH2 (Homo sapiens, UniProt Q12809); assay: Inhibition of human ERG expressed in HEK293 cells at -80 mV holding potential by whole cell voltage patch clamp assay; format: cell-based
Summary of the method: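 Manual patch clamp on HEK293 cells stably expressing hERG, cultured at least 24 h at 37 °C, 5% CO2. Pipettes 3–5 MΩ. Current stabilized 3 min with vehicle before compound. Compound kept on until peak tail current stable (<5% change) for ~5 sweeps. Cisapride monohydrate used as reference.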

[11] = Tmax in male Kunming mouse at 500 mg/kg, po by LC-MS/MS analysis; format: ADME, organism-based; conditions: in vivo
Summary of the method: (§2)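 Male Kunming mice given oral compound in PEG 400/normal saline (70/30, V/V). Blood from submandibular or saphenous vein into K2EDTA tubes at 0.25 to 72 h. Plasma spun at 3200g near 4 °C, kept -70 °C, precipitated with acetonitrile plus dexamethasone internal standard. Quantified by LC-MS/MS against spiked blank-plasma standard curves.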

[12] = Cmax in male Kunming mouse at 500 mg/kg, po by LC-MS/MS analysis; format: ADME, organism-based; set-up: route oral, dose 500 mg/kg; conditions: in vivo; summary of the method: as §2
[13] = Half-life in male Kunming mouse at 500 mg/kg, po by LC-MS/MS analysis; format: ADME, organism-based; conditions: in vivo; summary of the method: as §2
[14] = AUC (0 to infinity) in male Kunming mouse at 500 mg/kg, po by LC-MS/MS analysis; format: ADME, organism-based; set-up: time infinity, route oral, dose 500 mg/kg; conditions: in vivo; summary of the method: as §2
[15] = MRT (0 to infinity) in male Kunming mouse at 500 mg/kg, po by LC-MS/MS analysis; format: ADME, organism-based; conditions: in vivo; summary of the method: as §2
[16] = AUC (0 to t) in male Kunming mouse at 500 mg/kg, po by LC-MS/MS analysis; format: ADME, organism-based; set-up: dose 500 mg/kg; conditions: in vivo; summary of the method: as §2
[17] = Cmax in male Kunming mouse at 50 mg/kg, po by LC-MS/MS analysis; format: ADME, organism-based; set-up: route oral, dose 50 mg/kg; conditions: in vivo
Summary of the method: (§3)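 Male Kunming mice, ten in total, split into five groups; single oral dose in PEG 400/normal saline (70/30, v/v). Blood taken from submandibular or saphenous vein into K2EDTA tubes at 0.25, 0.5, 1, 2, 4, 8, 24, 48, 72 h. Plasma spun at about 4 °C and kept at -70 °C. Acetonitrile precipitation with dexamethasone internal standard, then LC-MS/MS against plasma standard curves.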

[18] = Half-life in male Kunming mouse at 50 mg/kg, po by LC-MS/MS analysis; format: ADME, organism-based; conditions: in vivo; summary of the method: as §3
[19] = Tmax in male Kunming mouse at 50 mg/kg, po by LC-MS/MS analysis; format: ADME, organism-based; conditions: in vivo; summary of the method: as §3
[20] = AUC (0 to infinity) in male Kunming mouse at 50 mg/kg, po by LC-MS/MS analysis; format: ADME, organism-based; set-up: route oral, time infinity, dose 50 mg/kg; conditions: in vivo; summary of the method: as §3
[21] = MRT (0 to infinity) in male Kunming mouse at 50 mg/kg, po by LC-MS/MS analysis; format: ADME, organism-based; conditions: in vivo; summary of the method: as §3
[22] = AUC (0 to t) in male Kunming mouse at 50 mg/kg, po by LC-MS/MS analysis; format: ADME, organism-based; set-up: dose 50 mg/kg; conditions: in vivo; summary of the method: as §3
[23] = Cmax in male Kunming mouse at 2 mg/kg, po by LC-MS/MS analysis; format: ADME, organism-based; set-up: route oral, dose 2 mg/kg; conditions: in vivo; summary of the method: as §3
[24] = Tmax in male Kunming mouse at 2 mg/kg, po by LC-MS/MS analysis; format: ADME, organism-based; conditions: in vivo; summary of the method: as §3
[25] = Half-life in male Kunming mouse at 2 mg/kg, po by LC-MS/MS analysis; format: ADME, organism-based; conditions: in vivo; summary of the method: as §3
[26] = MRT (0 to infinity) in male Kunming mouse at 2 mg/kg, po by LC-MS/MS analysis; format: ADME, organism-based; conditions: in vivo; summary of the method: as §3
[27] = AUC (0 to infinity) in male Kunming mouse at 2 mg/kg, po by LC-MS/MS analysis; format: ADME, organism-based; set-up: time infinity, route oral, dose 2 mg/kg; conditions: in vivo; summary of the method: as §3
[28] = AUC (0 to t) in male Kunming mouse at 2 mg/kg, po by LC-MS/MS analysis; format: ADME, organism-based; set-up: dose 2 mg/kg; conditions: in vivo; summary of the method: as §3
[29] = Oral bioavailability in Sprague-Dawley rat at 20 mg/kg by LC-MS analysis; format: ADME, organism-based; conditions: in vivo
[30] = Cmax in Sprague-Dawley rat at 20 mg/kg, po by LC-MS analysis; format: ADME, organism-based; set-up: route oral, dose 20 mg/kg; conditions: in vivo
[31] = Tmax in Sprague-Dawley rat at 20 mg/kg, po by LC-MS analysis; format: ADME, organism-based; conditions: in vivo
[32] = Half-life in Sprague-Dawley rat at 20 mg/kg, po by LC-MS analysis; format: ADME, organism-based; conditions: in vivo
[33] = MRT (0 to infinity) in Sprague-Dawley rat at 20 mg/kg, po by LC-MS analysis; format: ADME, organism-based; conditions: in vivo
[34] = AUC (0 to infinity) in Sprague-Dawley rat at 20 mg/kg, po by LC-MS analysis; format: ADME, organism-based; set-up: route oral, time infinity, dose 20 mg/kg; conditions: in vivo
[35] = AUC (0 to t) in Sprague-Dawley rat at 20 mg/kg, po by LC-MS analysis; format: ADME, organism-based; set-up: dose 20 mg/kg; conditions: in vivo
Rattus norvegicus [36] = species: Rattus norvegicus; assay: Hypouricemic activity in rat model of xanthine/potassium oxonate-induced acute hyperuricemia assessed as decrease in serum uric acid level relative to control; format: functional; set-up: scale not given: the % may be the effect or the level left
Rattus norvegicus [37] = species: Rattus norvegicus; assay: Potency index, ratio of lesinurad to test compound for hypouricemic activity in rat model of xanthine/potassium oxonate-induced acute hyperuricemia assessed as decrease in serum uric acid level; format: functional

Voltage-gated inwardly rectifying potassium channel KCNH2, sequence (Q12809 whole entry): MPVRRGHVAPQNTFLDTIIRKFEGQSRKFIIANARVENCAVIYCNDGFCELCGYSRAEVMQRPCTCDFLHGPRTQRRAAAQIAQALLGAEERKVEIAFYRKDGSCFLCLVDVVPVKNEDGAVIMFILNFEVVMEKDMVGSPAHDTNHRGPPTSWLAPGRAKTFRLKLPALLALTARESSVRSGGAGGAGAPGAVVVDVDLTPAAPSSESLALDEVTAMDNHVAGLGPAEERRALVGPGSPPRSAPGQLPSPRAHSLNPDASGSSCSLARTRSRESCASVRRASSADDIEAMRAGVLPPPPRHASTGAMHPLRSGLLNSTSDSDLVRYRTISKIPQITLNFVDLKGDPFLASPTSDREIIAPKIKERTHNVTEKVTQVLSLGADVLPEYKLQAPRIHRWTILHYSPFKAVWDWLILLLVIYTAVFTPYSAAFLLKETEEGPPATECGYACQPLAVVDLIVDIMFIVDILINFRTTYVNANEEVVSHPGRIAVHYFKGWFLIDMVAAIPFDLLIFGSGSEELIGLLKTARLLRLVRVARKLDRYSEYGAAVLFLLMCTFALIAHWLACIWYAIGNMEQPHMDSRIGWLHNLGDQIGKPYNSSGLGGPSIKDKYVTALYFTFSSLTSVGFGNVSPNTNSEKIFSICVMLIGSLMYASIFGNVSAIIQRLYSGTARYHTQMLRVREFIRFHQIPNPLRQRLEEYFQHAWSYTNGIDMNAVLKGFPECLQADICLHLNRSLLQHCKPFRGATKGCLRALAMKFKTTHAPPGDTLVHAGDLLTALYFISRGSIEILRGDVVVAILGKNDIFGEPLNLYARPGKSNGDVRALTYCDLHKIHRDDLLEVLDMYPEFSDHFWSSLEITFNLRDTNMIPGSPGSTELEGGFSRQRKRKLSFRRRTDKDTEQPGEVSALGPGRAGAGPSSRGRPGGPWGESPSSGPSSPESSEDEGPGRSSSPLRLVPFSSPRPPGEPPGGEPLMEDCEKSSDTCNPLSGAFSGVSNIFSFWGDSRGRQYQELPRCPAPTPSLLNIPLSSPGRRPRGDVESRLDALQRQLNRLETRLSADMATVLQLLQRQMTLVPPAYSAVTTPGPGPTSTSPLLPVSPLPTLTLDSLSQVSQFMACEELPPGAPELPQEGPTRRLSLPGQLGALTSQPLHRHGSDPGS

In the case of `O=C(CSc1nnc(Br)n1-c1ccc(C2CC2)c2ccccc12)NS(=O)(=O)c1ccc(Br)cc1`, the Activity [1] is reported as “Non-Toxic”, the Activity [2] is reported as “Non-Toxic” and the bioavailability [3] is reported as 63.4%. For the same molecule, the Cmax [4] was 3400 ng/mL, the half-life [5] was 3.4 h and the AUC(0-inf) [6] was 19.6 µg·h/mL. The AUC(0-t) [7] was 19.4 µg·h/mL, the Activity [8] was “Non-Toxic” and the Activity [9] was “Non-Toxic”.

With `CC(Sc1nc2ncccc2n1-c1ccc(C2CC2)c2ccccc12)C(=O)O` (racemic) the IC50 [10] was over 30 µM, the Tmax [11] was 18.7 h and the Cmax [12] was 149000 ng/mL. The half-life [13] was 3.9 h, the AUC(0-inf) [14] was 2960 µg·h/mL and the MRT inf [15] was 15.7 h. For the same molecule, the AUC(0-t) [16] was 2960 µg·h/mL, the Cmax [17] was 37900 ng/mL and the half-life [18] was 7.06 h. The Tmax [19] was 1.67 h, the AUC(0-inf) [20] was 335 µg·h/mL and the MRT inf [21] was 6.16 h. The AUC(0-t) [22] was 335 µg·h/mL, the Cmax [23] was 2080 ng/mL and the Tmax [24] was 0.5 h. For the same molecule, the half-life [25] was 4.24 h, the MRT inf [26] was 6.44 h and the AUC(0-inf) [27] was 13 µg·h/mL. The AUC(0-t) [28] was 13 µg·h/mL, the Activity [1] was “Non-Toxic” and the Activity [2] was “Non-Toxic”. For the same molecule, the bioavailability [29] was 76.3%, the Cmax [30] was 15500 ng/mL and the Tmax [31] was 2 h. For the same molecule, the half-life [32] was 3.4 h, the MRT inf [33] was 5.3 h and the AUC(0-inf) [34] was 88.8 µg·h/mL. For the same molecule, the AUC(0-t) [35] was 53.2 µg·h/mL, the Activity (Rattus norvegicus [36]) was 83.96% and the Ratio (Rattus norvegicus [37]) was 1.6. For the same molecule, the Activity [8] was “Non-Toxic” and the Activity [9] was “Non-Toxic”.
